Results reported in ChEMBL document CHEMBL1944526, “Diamine and aminoalcohol derivatives active against Trypanosoma brucei” (Bioorg Med Chem Lett, 2012).
The source made the active and inactive calls. The rule behind the calls is not given here.

Columns and labels:
[1] = system: Trypanosoma brucei rhodesiense; assay: Antitrypanosomal activity against bloodstream form of Trypanosoma brucei rhodesiense EATRO3 after 72 hrs by alamar blue assay; assay type: functional, organism-based; conditions: EATRO3, 72 h
Procedure, shortened: (§1)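 Bloodstream-form parasites were grown in HMI-9 with 20% heat-inactivated FBS at 37 °C and 5% CO2. They were seeded at 2 × 10^3 cells/ml (T. b. rhodesiense EATRO3) or 2 × 10^4 cells/ml (T. b. gambiense ELIANE) and exposed to a compound dilution series for 72 h. Untreated cells with matching DMSO served as controls. Alamar Blue fluorescence was read at ex 550/em 590 nm, and EC50 was derived from it.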

[2] = Selectivity index, ratio of CC50 for african green monkey Vero cells to EC50 for Trypanosoma brucei gambiense ELIANE; assay type: toxicity, cell-based; conditions: read-out: Ratio CC50/EC50
Procedure, shortened: (§2)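 Vero cells were grown in DMEM with 10% heat-inactivated FBS and seeded at 5 × 10^4 cells/ml. They were exposed to 4–35 (units as printed unclear) compound concentrations for 72 h at 37 °C and 5% CO2. CC50 came from Alamar Blue fluorescence (ex 550/em 590 nm). SI = CC50 (Vero) / EC50 (parasite, 72 h Alamar Blue assay).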

[3] = system: Trypanosoma brucei gambiense; assay: Antitrypanosomal activity against bloodstream form of Trypanosoma brucei gambiense ELIANE after 72 hrs by alamar blue assay; assay type: functional, organism-based; procedure, shortened: as §1
[4] = Selectivity index, ratio of CC50 for african green monkey Vero cells to EC50 for Trypanosoma brucei rhodesiense EATRO3; assay type: toxicity, cell-based; conditions: read-out: Ratio CC50/EC50; procedure, shortened: as §2
[5] = system: Trypanosoma brucei rhodesiense; assay: Antitrypanosomal activity against bloodstream form of Trypanosoma brucei rhodesiense EATRO3 assessed as alteration of flagellar pocket at […] after 24 hrs by microscopic analysis; assay type: functional, organism-based
Procedure, shortened: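 Live bloodstream-form T. b. rhodesiense EATRO3, cultured in HMI-9 with 20% heat-inactivated FBS at 37 °C and 5% CO2, were treated for 24 h. Flagellar pocket morphology was imaged with Nomarski optics and compared against untreated parasites.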

| Compound | EC50 [1] [nM] | selectivity ratio [4] | further results |
| --- | --- | --- | --- |
| CCCCCCCCCCCCCCC(CNCCCCCC)NC(=O)OC(C)(C)C (racemic) | > 2500 | – | – |
| CCCCCCCCCCCCCCC(CNC(=O)CCC(=O)O)NC(=O)OC(C)(C)C (racemic) | > 2500 | – | – |
| CCCCCCCCCCCCCCC(O)CNCCCCCC (racemic) | > 2500 | – | – |
| CCCCCCCCCCCCCCC(O)CN(CC)CC (racemic) | 2000 | 19.9 | – |
| CCCCCCCCCCCCCCC(O)CN1CCN(CCCC)CC1 (racemic) | 1780 | – | – |
| CCCCCCCCCCCCCCC(O)CN1CCOCC1 (racemic) | > 2500 | – | – |
| CCCCCCCCCCCCCCC(N)CO (racemic) | > 2500 | – | – |
| CCCCCCCCCCCCCCC(COCc1ccccc1)NC(=O)CCC(=O)O (racemic) | > 2500 | – | – |
| CCCCCCCCCCCCCCC(CO)NCC (racemic) | 1140 | 39.1 | – |
| CCCCCCCCCCCCCCC(N)CNCC(=O)O (racemic) | > 2500 | – | – |
| CCCCCCCCCCCCCCC(CO)NC(=O)CCCC(=O)O (racemic) | > 2500 | – | – |

These reach a lower EC50 [1]. Values come first.

| EC50 [1] [nM] | Compound | selectivity ratio [4] | further results |
| --- | --- | --- | --- |
| 3.7 | N=C(N)c1ccc(OCCCCCOc2ccc(C(=N)N)cc2)cc1 | – | – |
| 1090 | CCCCCCCCCCC(CO)NCC (racemic) | – | – |
| 584 | CCCCCCCCCCCCCCCCC(CO)NCC (racemic) | 27.7 | selectivity ratio [2]: 35.9; EC50 [3]: 451 nM; Activity [5]: Active |
| 436 | CCCCCCCCCCCCCCC(O)CNC(C)C (racemic) | 27.1 | selectivity ratio [2]: 35.8; EC50 [3]: 329 nM; Activity [5]: Active |
| 524 | CCCCCCCCCCCCCCC(O)CN1CCN(C)CC1 (racemic) | 23.7 | selectivity ratio [2]: 28.8; EC50 [3]: 431 nM; Activity [5]: Active |
| 817 | CCCCCCCCCCCCCCC(CO)NCCCC (racemic) | – | – |
| 704 | CCCCCCCCCCCCCCC(CNCC)NC(=O)OC(C)(C)C (racemic) | 38.8 | – |
| 722 | CCCCCCCCCCCCCCC(CO)N(CC)CC (racemic) | – | – |
| 790 | CCCCCCCCCCCCCCC(O)CNC1CCCCC1 (racemic) | – | – |
| 961 | CCCCCCCCCCCCCCC(CN)NC(=O)OC(C)(C)C (racemic) | 17 | – |
| 185 | Cc1ccc(C(=O)Nc2ccc(S(=O)(=O)O)c3cc(S(=O)(=O)O)cc(S(=O)(=O)O)c23)cc1NC(=O)c1cccc(NC(=O)Nc2cccc(C(=O)Nc3cc(C(=O)Nc4ccc(S(=O)(=O)O)c5cc(S(=O)(=O)O)cc(S(=O)(=O)O)c45)ccc3C)c2)c1 [SURAMIN] | – | – |
